Experiments:
[1] = biological target: Mitogen-activated protein kinase 3 (Homo sapiens, UniProt P27361); assay: Inhibition of ERK1 (unknown origin) using peptide substrate measured after 45 mins by IMAP assay
[2] = system: HT-29; assay: Antiproliferative activity against human HT-29 cells harboring BRAF V600E/D mutant measured after 4 days; type: functional, cell-based; settings: HT-29, 96 h
[3] = biological target: Cytochrome P450 3A4 (Homo sapiens, UniProt P08684); assay: Inhibition of CYP3A4 (unknown origin) co-incubated with substrate; type: ADME
[4] = biological target: hERG (KCNH2) (Homo sapiens, UniProt Q12809); assay: Inhibition of human ERG at 10 uM by IonWork assay relative to control
[5] = biological target: Cytochrome P450 2C9 (Homo sapiens, UniProt P11712); assay: Inhibition of CYP2C9 (unknown origin) co-incubated with substrate; type: ADME
[6] = Apparent permeability across apical to basolateral side in human Caco2 cells; type: ADME, cell-based; settings: Caco-2, read-out: permeability
[7] = Apparent permeability across basolateral to apical side in human Caco2 cells; type: ADME, cell-based; settings: Caco-2, read-out: permeability
[8] = Protein binding in dog plasma at 10 uM; type: ADME, cell-free, Canis lupus familiaris; settings: read-out: PPB
[9] = Protein binding in mouse plasma at 10 uM; type: ADME, cell-free; settings: read-out: PPB
[10] = Protein binding in human plasma at 10 uM; type: ADME, cell-free; settings: read-out: PPB
[11] = biological target: Mitogen-activated protein kinase; ERK1/ERK2 (Homo sapiens) (UniProt P27361+P28482); assay: Inhibition of ERK1/2 phosphorylation in human A2058 cells after 24 hrs by Western blot analysis; type: cell-based
Method in brief: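 A2058 melanoma cells were treated across a compound dose range. pERK1/2 and pRSK levels were detected by Western blot analysis.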

[12] = biological target: T1, Cytochrome P450 1A2 (Homo sapiens, UniProt P05177); assay: Inhibition of CYP1A2 (unknown origin) preincubated followed by substrate addition; type: ADME
T1 sequence (P05177 whole entry): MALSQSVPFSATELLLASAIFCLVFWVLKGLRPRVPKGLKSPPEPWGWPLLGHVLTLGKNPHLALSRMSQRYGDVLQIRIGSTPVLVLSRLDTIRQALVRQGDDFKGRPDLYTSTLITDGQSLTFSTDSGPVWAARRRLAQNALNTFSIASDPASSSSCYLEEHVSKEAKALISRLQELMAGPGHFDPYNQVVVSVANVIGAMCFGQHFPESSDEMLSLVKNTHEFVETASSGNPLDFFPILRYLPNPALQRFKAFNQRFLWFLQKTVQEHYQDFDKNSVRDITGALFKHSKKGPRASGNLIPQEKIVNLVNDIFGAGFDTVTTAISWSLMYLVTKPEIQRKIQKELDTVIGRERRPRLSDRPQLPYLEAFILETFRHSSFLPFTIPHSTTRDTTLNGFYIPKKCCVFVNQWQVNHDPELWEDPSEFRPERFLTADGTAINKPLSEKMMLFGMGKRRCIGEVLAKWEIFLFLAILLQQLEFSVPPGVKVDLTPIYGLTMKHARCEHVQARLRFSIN

[13] = biological target: Cytochrome P450 2D6 (Homo sapiens, UniProt P10635); assay: Inhibition of CYP2D6 (unknown origin) preincubated followed by substrate addition; type: ADME
[14] = system: Cavia porcellus; assay: Cardiotoxicity in telemetered guinea pig assessed as changes in PR interval at 30 to 100 mg/kg; type: toxicity, organism-based; settings: in vivo
Method in brief: (§1)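 Telemetered guinea pigs were exposed at 30 and 100 mg/kg. Electrocardiographic PR, QRS and QT/QTc intervals were monitored for changes related to the test article, and exposure was referenced to total Cmax.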

[15] = system: Cavia porcellus; assay: Cardiotoxicity in telemetered guinea pig assessed as changes in QRS interval at 30 to 100 mg/kg; type: toxicity, organism-based; settings: in vivo; method in brief: as §1
[16] = Mean residence time in CD1 mouse at 10 mg/kg, iv; type: ADME, organism-based; settings: in vivo
Method in brief: (§2)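 Intravenous dosing in male CD1 mice (10 mg/kg, n = 30), Sprague–Dawley rats (3 mg/kg, n = 3), beagle dogs (3 mg/kg, n = 3) and cynomolgus monkeys (1 mg/kg, n = 3). Vehicle was aqueous 20% hydroxypropyl-β-cyclodextrin. Mean residence time and steady-state volume of distribution were taken from plasma concentration–time profiles as mean parameters.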

[17] = Half life in Sprague-Dawley rat at 3 mg/kg, iv; type: ADME, organism-based; settings: in vivo
Method in brief: (§3)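 The compound was given intravenously as an aqueous solution in 20% hydroxypropyl-β-cyclodextrin. Animals were male CD1 mice (10 mg/kg, n = 30), Sprague–Dawley rats (3 mg/kg, n = 3), beagle dogs (3 mg/kg, n = 3) and cynomolgus monkeys (1 mg/kg, n = 3). Plasma concentration–time data gave mean AUC(0–∞), half-life, mean residence time, clearance and Vd,ss.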

[18] = Volume of distribution at steady state in Sprague-Dawley rat at 3 mg/kg, iv; type: ADME, organism-based; settings: in vivo, read-out: Vdss; method in brief: as §2
[19] = Mean residence time in Beagle dog at 3 mg/kg, iv; type: ADME, organism-based, Canis lupus familiaris; settings: in vivo; method in brief: as §2
[20] = Clearance in Beagle dog at 3 mg/kg, iv; type: ADME, organism-based, Canis lupus familiaris; settings: in vivo; method in brief: as §3
[21] = Volume of distribution at steady state in Beagle dog at 3 mg/kg, iv; type: ADME, organism-based, Canis lupus familiaris; settings: in vivo, read-out: Vdss; method in brief: as §2
[22] = system: Mus musculus; assay: Oral bioavailability in CD1 mouse at 30 mg/kg; type: ADME, organism-based; settings: in vivo
Method in brief: (§4)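 Oral dosing in male CD1 mice (30 mg/kg, n = 27), Sprague–Dawley rats (10 mg/kg, n = 3), beagle dogs (30 mg/kg, n = 3) and cynomolgus monkeys (10 mg/kg, n = 3). Mean Tmax was read from plasma concentration–time data. Bioavailability was derived from oral AUC(0–∞) compared with intravenous AUC.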

[23] = Tmax in Sprague-Dawley rat at 10 mg/kg, po; type: ADME, organism-based; settings: in vivo; method in brief: as §4
[24] = Oral bioavailability in Sprague-Dawley rat at 10 mg/kg; type: ADME, organism-based; settings: in vivo; method in brief: as §4
[25] = Tmax in Beagle dog at 30 mg/kg, po; type: ADME, organism-based, Canis lupus familiaris; settings: in vivo; method in brief: as §4
[26] = system: COLO 205; assay: Antitumor activity against human COLO205 cells xenografted in nude mouse assessed as tumor growth inhibition at 40 mg/kg, po bid measured after 28 days relative to control; type: functional; settings: COLO 205, po, 672 h, read-out: TGI
Method in brief: (§5)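 Female nude mice carrying Colo-205 human colon tumor xenografts were randomized to oral dosing twice daily at 20, 40 or 60 mg/kg, or to vehicle. After 28 days of treatment, tumor growth inhibition or tumor regression was assessed relative to vehicle control, with P-value testing.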

[27] = system: COLO 205; assay: Antitumor activity against human COLO205 cells xenografted in nude mouse assessed as tumor regression at 60 mg/kg, po bid measured after 28 days relative to control; type: functional; method in brief: as §5
[28] = Tmax in monkey at 10 mg/kg, po; settings: cynomolgus monkey, in vivo
[29] = Clearance in monkey at 1 mg/kg, iv; settings: cynomolgus monkey, in vivo
[30] = Oral bioavailability in monkey at 10 mg/kg; settings: cynomolgus monkey, in vivo
[31] = Mean residence time in monkey at 1 mg/kg, iv; settings: cynomolgus monkey, in vivo
[32] = Volume of distribution at steady state in monkey at 1 mg/kg, iv; settings: cynomolgus monkey, in vivo, read-out: Vdss

Chain of Cytochrome P450 3A4 (P08684 whole entry): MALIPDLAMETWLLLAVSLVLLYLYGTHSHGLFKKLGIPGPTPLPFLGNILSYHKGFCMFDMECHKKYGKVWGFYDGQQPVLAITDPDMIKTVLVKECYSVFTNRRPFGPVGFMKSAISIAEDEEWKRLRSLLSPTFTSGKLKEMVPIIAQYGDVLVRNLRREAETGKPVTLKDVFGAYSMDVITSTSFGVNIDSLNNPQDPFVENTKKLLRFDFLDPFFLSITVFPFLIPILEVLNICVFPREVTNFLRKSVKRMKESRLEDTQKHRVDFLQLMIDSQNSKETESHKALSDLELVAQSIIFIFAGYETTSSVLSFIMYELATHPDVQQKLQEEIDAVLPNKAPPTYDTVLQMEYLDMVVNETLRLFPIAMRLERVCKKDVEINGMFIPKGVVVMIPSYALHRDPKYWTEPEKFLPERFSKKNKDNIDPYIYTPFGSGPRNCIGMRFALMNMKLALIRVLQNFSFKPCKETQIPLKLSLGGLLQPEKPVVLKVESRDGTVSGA
Chain of Cytochrome P450 2D6 (P10635 whole entry): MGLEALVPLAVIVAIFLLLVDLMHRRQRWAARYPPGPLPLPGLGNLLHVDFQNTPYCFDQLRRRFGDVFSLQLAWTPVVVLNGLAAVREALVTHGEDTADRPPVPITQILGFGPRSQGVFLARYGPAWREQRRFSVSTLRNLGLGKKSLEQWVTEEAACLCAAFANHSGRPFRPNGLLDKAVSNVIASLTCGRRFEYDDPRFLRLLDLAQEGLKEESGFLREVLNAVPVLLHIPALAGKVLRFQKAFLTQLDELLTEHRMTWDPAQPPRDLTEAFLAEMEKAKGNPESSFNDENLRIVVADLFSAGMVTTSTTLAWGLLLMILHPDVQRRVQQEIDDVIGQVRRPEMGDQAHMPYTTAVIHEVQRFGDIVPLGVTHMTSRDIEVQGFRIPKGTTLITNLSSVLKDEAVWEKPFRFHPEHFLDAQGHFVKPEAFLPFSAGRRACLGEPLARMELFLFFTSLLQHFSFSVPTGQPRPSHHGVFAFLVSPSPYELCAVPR
Chain of Cytochrome P450 2C9 (P11712 whole entry): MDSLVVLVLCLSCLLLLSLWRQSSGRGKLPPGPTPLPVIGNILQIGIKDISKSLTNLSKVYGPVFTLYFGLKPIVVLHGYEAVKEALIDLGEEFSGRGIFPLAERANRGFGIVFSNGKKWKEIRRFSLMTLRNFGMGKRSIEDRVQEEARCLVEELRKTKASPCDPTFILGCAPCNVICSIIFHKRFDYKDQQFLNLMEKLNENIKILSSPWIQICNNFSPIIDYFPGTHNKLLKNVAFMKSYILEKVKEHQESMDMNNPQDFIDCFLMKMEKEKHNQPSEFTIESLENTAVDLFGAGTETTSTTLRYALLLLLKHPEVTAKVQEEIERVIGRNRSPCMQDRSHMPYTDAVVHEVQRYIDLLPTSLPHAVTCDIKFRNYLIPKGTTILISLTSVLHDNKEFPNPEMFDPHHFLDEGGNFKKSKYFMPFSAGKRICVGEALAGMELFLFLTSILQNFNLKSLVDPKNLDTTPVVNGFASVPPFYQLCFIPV
Chain of Mitogen-activated protein kinase; ERK1/ERK2 (Homo sapiens) (P27361 whole entry, looked up): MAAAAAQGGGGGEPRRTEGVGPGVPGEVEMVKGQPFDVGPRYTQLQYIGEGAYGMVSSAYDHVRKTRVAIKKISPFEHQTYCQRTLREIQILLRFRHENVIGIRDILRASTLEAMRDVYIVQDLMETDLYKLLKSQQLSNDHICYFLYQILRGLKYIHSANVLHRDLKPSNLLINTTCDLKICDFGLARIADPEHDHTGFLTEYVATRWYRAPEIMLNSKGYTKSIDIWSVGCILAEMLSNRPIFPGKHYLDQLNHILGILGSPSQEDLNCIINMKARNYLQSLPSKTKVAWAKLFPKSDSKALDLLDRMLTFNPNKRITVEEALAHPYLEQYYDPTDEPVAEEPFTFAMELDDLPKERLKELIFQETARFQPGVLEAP
Chain of Mitogen-activated protein kinase; ERK1/ERK2 (Homo sapiens) (P28482 whole entry, looked up): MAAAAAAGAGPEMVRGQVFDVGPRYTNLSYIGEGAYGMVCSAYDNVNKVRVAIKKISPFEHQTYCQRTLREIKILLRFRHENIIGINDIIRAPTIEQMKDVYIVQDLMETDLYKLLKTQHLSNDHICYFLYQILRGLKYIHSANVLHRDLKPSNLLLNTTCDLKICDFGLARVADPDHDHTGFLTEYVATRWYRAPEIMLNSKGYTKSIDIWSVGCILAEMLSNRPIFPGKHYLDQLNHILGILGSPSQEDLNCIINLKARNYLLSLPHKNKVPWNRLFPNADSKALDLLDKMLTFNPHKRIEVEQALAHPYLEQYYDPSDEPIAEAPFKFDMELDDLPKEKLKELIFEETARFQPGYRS
Chain of Mitogen-activated protein kinase 3 (P27361 whole entry): as the sequence (P27361 whole entry, looked up) above
Chain of hERG (KCNH2) (Q12809 whole entry): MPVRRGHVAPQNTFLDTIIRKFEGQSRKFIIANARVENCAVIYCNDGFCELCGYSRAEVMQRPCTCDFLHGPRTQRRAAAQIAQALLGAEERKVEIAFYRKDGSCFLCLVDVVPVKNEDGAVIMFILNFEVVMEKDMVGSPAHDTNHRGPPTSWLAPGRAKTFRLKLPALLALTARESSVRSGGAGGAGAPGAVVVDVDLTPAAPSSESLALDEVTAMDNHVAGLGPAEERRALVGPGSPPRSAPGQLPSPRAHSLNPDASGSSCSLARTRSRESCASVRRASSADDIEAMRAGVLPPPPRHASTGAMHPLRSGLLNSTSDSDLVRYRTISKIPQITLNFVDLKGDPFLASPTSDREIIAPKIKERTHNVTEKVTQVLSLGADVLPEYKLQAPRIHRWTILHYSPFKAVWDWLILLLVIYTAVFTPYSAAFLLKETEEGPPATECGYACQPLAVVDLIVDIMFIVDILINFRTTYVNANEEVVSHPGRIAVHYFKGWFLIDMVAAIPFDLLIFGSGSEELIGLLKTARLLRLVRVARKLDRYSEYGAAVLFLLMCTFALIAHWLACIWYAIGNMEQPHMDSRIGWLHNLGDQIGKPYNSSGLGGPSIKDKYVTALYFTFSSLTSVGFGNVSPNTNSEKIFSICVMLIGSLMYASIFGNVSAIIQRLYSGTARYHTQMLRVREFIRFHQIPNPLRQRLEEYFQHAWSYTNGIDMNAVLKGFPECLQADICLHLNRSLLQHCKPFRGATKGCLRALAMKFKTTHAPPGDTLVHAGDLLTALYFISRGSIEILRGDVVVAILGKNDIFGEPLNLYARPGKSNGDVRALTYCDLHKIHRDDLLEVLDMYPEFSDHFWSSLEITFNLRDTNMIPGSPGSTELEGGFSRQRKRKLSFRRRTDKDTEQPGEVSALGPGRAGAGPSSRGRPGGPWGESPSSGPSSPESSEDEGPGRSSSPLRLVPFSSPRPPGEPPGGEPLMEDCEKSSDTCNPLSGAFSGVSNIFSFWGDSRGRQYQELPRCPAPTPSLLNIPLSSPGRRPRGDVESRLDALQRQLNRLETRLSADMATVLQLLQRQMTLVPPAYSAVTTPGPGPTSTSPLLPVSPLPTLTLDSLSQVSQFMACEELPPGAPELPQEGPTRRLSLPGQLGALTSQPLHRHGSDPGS

IC50 [1]: 20 nM
IC50 [2]: 51 nM
IC50 [3]: > 5000 nM
IC50 [5]: > 5000 nM
Papp A→B [6]: 13.4 ×10⁻⁶ cm/s
Papp B→A [7]: 40 ×10⁻⁶ cm/s
fraction unbound at 10 µM [8]: < 0.01
fraction unbound at 10 µM [9]: < 0.01
fraction unbound at 10 µM [10]: < 0.01
inhibition [11]: Dose-dependent effect
inhibition (INH) [12]: Not Active
inhibition (INH) [13]: Not Active
MRT [16]: 1.5 h
half-life [17]: 1.6 h
Vd [18]: 0.1 L/kg
MRT [19]: 4 h
clearance [20]: 3.9 mL/min/kg
Vd [21]: 0.9 L/kg
F [22]: 80%
Tmax [23]: 1.7 h
bioavailability [24]: 50%
Tmax [25]: 4 h
Tmax [28]: 1.4 h
clearance [29]: 17.9 mL/min/kg
bioavailability [30]: 2%
MRT [31]: 1.9 h
Vd [32]: 2 L/kg
Structure (SMILES): CS[C@@]1(C(=O)Nc2ccc3[nH]nc(-c4ccc(OC(C)C)nc4)c3c2)CCN(CC(=O)N2CC=C(c3ccc(-c4ncn(C)n4)cc3)CC2)C1 [MK-8353]
inhibition at 10 µM [4]: -0.2%
Activity [14]: Non-Toxic
Activity [15]: Non-Toxic
inhibition in vivo at 40 mg/kg [26]: 88%
Activity [27]: 40%

From ChEMBL document CHEMBL4196128 (ACS Med Chem Lett, 2018)
